From the EternaBench riboswitch data

System: MS2 coat protein
Experiment: apparent Kd, MS2 coat protein; higher = weaker binding; RNA-MaP array; FMN 200 µM where present
In short: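 The apparent Kd is reported as the median of filtered per-cluster binding-curve fits. To get these curves, designs transcribed by stalled E. coli RNA polymerase on Illumina sequencing-chip clusters were titrated with SNAP-549-labelled MS2 coat protein from 0.7 or 1.5 nM, doubling to 3 µM. Titrations were run without and then with constant ligand in 100 mM Tris-HCl pH 7.5, 80 mM KCl, 4 mM MgCl2, BSA, DTT, yeast tRNA and Tween-20, and green signal was normalised to red-channel RNA signal and control-cluster median Fmax.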

[1] = designed as: ON switch for flavin mononucleotide, no ligand
[2] = ligand present: flavin mononucleotide, designed as: ON switch for flavin mononucleotide
[3] = designed as: OFF switch for flavin mononucleotide, no ligand
[4] = ligand present: flavin mononucleotide, designed as: OFF switch for flavin mononucleotide

Sequence | apparent Kd [1] [nM] | apparent Kd [2] [nM] | apparent Kd [3] [nM] | apparent Kd [4] [nM]
CGCUGCCACGCAGGAUAUGCAUUGGAUUCCAAUGCAGAAGGGCGAUUACAUGAGGAUCACCCAUGUGUUGGCAGUGAAGAAGAG | 1230 | 77.9 |  | 
CGGAUGUGAGGAUAUACAUGAGGAUCACCCAUGUGAGCCAGCUAGAUGACUGGCUCGUGUAGAAGGCACGUCUG |  |  | 13.5 | 29.3
CGGAUGUGAGGAUAUACAUGAGGAUCACCCAUGUGUGCCAGCUAGCUGACUGGCACUUGUAGAAGGCACGUCUG |  |  | 10.8 | 22
CGGCAAGUCACAGGAUAUGGUGAUGUACAUGAGGAUCACCCAUGUCCGUCUUCUCUCACAAGAUGCCAGAAGGGUGACUUCCAG | 946 | 140 |  | 
CGGCACCGAGGAUAUACAUGAGGAUCACCCAUGUUUGUUGGGCCCUUAAGAUCUACGUGUAGAAGGUGGGUCGA |  |  | 131 | 167
CGGCUGCUACGCCAGCUCGACGCACAGGAUAUGCUGUUACAUGAGGAUCACCCAUGUGGCCAAGAGCAGAAGGGUGAUUCGCGA | 33.6 | 35 |  | 
CGGGCACAUGAGGAUCACCCAUGUCAGGAUAUCGGCCGGCGGCCGCCGGGCCGCCGGCCGAGAAGGGACGCCCG |  |  | 16.4 | 18.7
CGGGUCUGAGGAUAUCCAUCUUCAUACAUGAGGAUCACCCAUGUUUACCUUUGGGUUCCUGGAGAAGGCAGUUUUC |  |  | 74.9 | 78.4
CGGUGACUGGUGAGGAUAUCGUGUUCGAAAGAACGUGAGAAGGCACAUGAGGAUCACCCAUGUGAUCCUCAUCG |  |  | 26.1 | 163
CGGUUACAAGGAUAUACAUGAGGAUCACCCAUGUCUCUCCGGGCGGAUCGAUAAUUUUGUAGAAGGUGUAAGGG |  |  | 24.5 | 63.7
CGUAACUGCAUAGGAUAUUGAUACAUGAGGAUCACCCAUGUUUUUCGGAUUAGAUAUAUACUUAGCAAGAAGGAUGGAGUUACG | 9.58 | 6.57 |  | 
CGUAAGCAAGGAUAUACAUGAGGAUCACCCAUGUAGCUUUGCUUCGUGGGCACAACAUGUAGAAGGUGCGAAAA |  |  | 15.3 | 13.3
CGUAUCGAAGAAGGAUAUCGCAACGACAGCUAGGGCUAUUCUCAACAUGAGGAUCACCCAUGUUGCGAGAAGGUCUGCUAUGCG |  |  | 27.9 | 50.5
CGUAUGGACAGAGGAUAUGCCGAUAGGAUCUACUAUCGAAGAAUCCUCACAUGAGGAUCACCCAUGUAGAAGGCUGUCCAUACU |  |  | 8.15 | 36.3
CGUAUGUCAGGAUAUGUGUAUGCCGCUCAGGGCGAGCGGCAGCAGAAGGGACAUGAGGAUCACCCAUGUUCGGG |  |  | 62.5 | 127
CGUCCUCUAGUUAGGAUAUUGUCUCGGAUACGAAACAAGAAGGGACAUGAGGAUCACCCAUGUAAUGAGGACGA |  |  | 29.2 | 28.2
CGUGAGUCAGGAUAUUAGUAGUGUGUGGAUACAUAUAUUGCUGAGAAGGGACAUGAGGAUCACCCAUGUAUACG |  |  | 32 | 37.1
CGUUAAUAUCGAGGAUAUGUCUAGACACAUGAGGAUCACCCAUGUAUGUGUAUAGAAGGCGAUAUUAACAGCAUGUUACAUGCA | 43 | 15.6 |  | 
CGUUAUAACGAGAAGGCUGUCUGCAGUCCAGACGGAGGAUAUCGAGAAGACAUGAGGAUCACCCAUGUACGCUGGUGUCUUCAU |  |  | 25.4 | 189
CGUUGUUCCGCAGGAUAUGCAUUGGAUUACAAUGCAGAAGGGCGAUAACAUGAGGAUCACCCAUGUGUGGACAAUAAGGAAGAG | 811 | 62.1 |  | 
CUAAAUCAUGUAGGAUAUCGAUUGCGUCGCGAUCGAGAAGGACAUGAGGAUCACCCAUGUCAGAACGUCUGCGUUCAGACGUUG |  |  | 48.5 | 361
CUAAAUCAUGUAGGAUAUGCAUGGCGAAGCUACGCAGAAGGACAUGAGGAUCACCCAUGUCUCUCCGUCUGCAUACAGACGGAG |  |  | 20.1 | 123
CUACUCGUUGUGAGGAUAUCGUUUUCGUCACGGAUCGAGAAGGCACAUGAGGAUCACCCAUGUUUGAUGUGGAU |  |  | 32.1 | 79.7
CUAGACAGAUCAGGAUAUCAUCGCAUGGUGCAUCCCUGUGAUUACAUGAGGAUCACCCAUGUGGAUGAGAAGGGAUUACUAUGU |  |  | 31.9 | 10.7
CUAGCAACAUGAGGAUCACCCAUGUAGGAUAUCGCUAUUGUAAUCAUGAAACAUGAUUACAAUAGCGAGAAGGACAUAUGCUAA |  |  | 7.96 | 10.8
CUAGCCCAGCCCGCCUAGUUCGGGAGAAGGAGGAGACAUGAGGAUCACCCAUGUGGCCUUAUCUCCUAGGAUAUCCCGGCGGGA |  |  | 5.56 | 21.6
CUAUAUAAUACCUCAUGUACAUGAGGAUCACCCAUGUUAACUUAGGAUAUAUUUAUAUUAAUAGAGUAGAAGGAAGUACUAUUG |  |  | 27.4 | 21.2
CUAUGCGGAAUAGGAUAUUCAUUCAUGAGGAUAGAAGAAGGGUUACAUGAGGAUCACCCAUGUAUACACAUGAGGAUCCCUUAG |  |  | 150 | 156
